According to publication PMC9494814 (Cell, 2022):
Read-outs that look alike come from different tables or passages of the source.

Experiments:
[1] = system: αIIbβ3 WT and αIIbβ3_N305T; type: binding; settings: Expi293F transfectants, L15 medium with 0.1% BSA
Summary of the method: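 Expi293F cells with α5 and αV knocked out, transiently co-transfected with αIIb plus β3 or β3_N305T; valproic acid (3 mM) and glucose (0.4%) added at 24 h. At 48 h, cells washed with EDTA-containing L-15/0.1% BSA, then plain assay medium. 10^6 cells/ml incubated with FITC-echistatin and varying test compound, 2 h at 22°C; unwashed flow cytometry. Probe Kd from titration against 5 nM AF647-MBC319.4 Fab. Compound Kd from nonlinear least-squares fits with integrin concentration as a parameter, with error propagation.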

[2] = molecular target: αIIbβ3 WT (Homo sapiens, UniProt P05106+P08514); experiment: MBC319.4 Fab LIBS epitope exposure on αIIbβ3 WT transfectants; type: cell-based; settings: inhibitors at 100x Kd
Summary of the method: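 Cells transiently transfected with αIIbβ3 received valproic acid (3 mM final) and glucose (0.4%) at 24 h, and were washed at 48 h in EDTA-containing then plain L-15/0.1% BSA. Cells were incubated with 20 nM Alexa647-MBC319.4 Fab plus inhibitor (Kd from FITC-echistatin competition on WT transfectants) in L15/0.1% BSA, 22°C for 2 h. Read-out was unwashed flow cytometry.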

[3] = molecular target: αIIbβ3_N305T (Homo sapiens, UniProt P05106+P08514, N331T); experiment: MBC319.4 Fab LIBS epitope exposure on αIIbβ3_N305T transfectants; type: cell-based; settings: αIIbβ3 N305T transfectants, inhibitors at 100x Kd
Summary of the method: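 αIIbβ3_N305T transfectants of α5/αV-knockout Expi293F cells, harvested 48 h post-transfection and EDTA-washed. Incubated with 20 nM Alexa647-labelled MBC319.4 Fab and test compound in L-15 with 0.1% BSA, equilibrated 2 h at 22°C. Fab binding read by flow cytometry without washing, as MFI.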

[4] = system: clot retraction in human PRP; experiment: Clot retraction in platelet-rich plasma; type: cell-based; settings: thrombin
Summary of the method: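 Citrated human PRP pre-incubated 20 min at RT with test compound or buffer (in Tyrode's buffer + 1% BSA) at several concentrations. Glass-tube clot retraction started with thrombin (7.5 U/ml stock) at 37°C and imaged every 15 min. Retraction = 1 − (clot area/whole reaction area). IC50 at 30 and 90 min from a three-parameter inhibitor-response fit. Three runs, PRP from three donors.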

[5] = molecular target: αIIbβ3 on washed human platelets (Homo sapiens, UniProt P05106+P08514); experiment: Platelets LIBS exposure assay; type: cell-based
Summary of the method: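 Blood from drug-free healthy donors was taken into acid-citrate-dextrose. PRP was spun (140xg, 12 min), given PGE1 at 50 ng/ml, pelleted, washed in citrate-dextrose buffer pH 6.5 and resuspended in Tyrode's pH 7.4 with 1% BSA and 1 mM Ca²⁺/Mg²⁺. […] Read-out was unwashed flow cytometry MFI, over three days with two donors.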

[6] = 2012, cited from earlier work
[7] = system: αIIbβ3; settings: patients with acute coronary syndrome ref Cox et al., 2000; cited from earlier work
[8] = system: WT αIIbβ3; experiment: Competition with FITC-echistatin binding to WT αIIbβ3 transfectant in serum; settings: 95% serum compared to 0.1% BSA
[9] = molecular target: T1, αIIbβ3 headpiece (Homo sapiens, UniProt P05106+P08514); settings: soaked in Mg2+
Summary of the method: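 Closed αIIbβ3 headpiece–10E5 Fab crystals stabilised in 15% PEG 8000, 0.2 M ammonium sulfate, 0.1 M Tris-HCl pH 8.9, with glycerol raised in 5% steps to 15%. Compound (0.1-1 mM) added in the final 20% glycerol cryo step, with 1 mM MgCl2/1 mM CaCl2 or 2 mM MnCl2/0.2 mM CaCl2. Soaked 4 h, plunge-frozen in liquid N2. Synchrotron diffraction data collected, then structure refinement.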

[10] = molecular target: T1, αIIbβ3 headpiece; experiment: Size-exclusion chromatography; type: biochemical; settings: 10 μM drug
Summary of the method: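 Superdex 200 column equilibrated with 10 µM test compound in HEPES-buffered saline containing either 1 mM Mg2+/1 mM Ca2+ or 2 mM Mn2+/0.2 mM Ca2+. αIIbβ3 headpiece (30 µg) pre-incubated 30 min at RT with 60 µM compound in matching buffer, then chromatographed. Hydrodynamic radius taken from elution. Two runs, or one, per compound; controls ≥3.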

[11] = system: α5β1; settings: ref Li et al., 2017; cited from earlier work

Chain of αIIbβ3 on washed human platelets (P08514 32-887 limits assumed): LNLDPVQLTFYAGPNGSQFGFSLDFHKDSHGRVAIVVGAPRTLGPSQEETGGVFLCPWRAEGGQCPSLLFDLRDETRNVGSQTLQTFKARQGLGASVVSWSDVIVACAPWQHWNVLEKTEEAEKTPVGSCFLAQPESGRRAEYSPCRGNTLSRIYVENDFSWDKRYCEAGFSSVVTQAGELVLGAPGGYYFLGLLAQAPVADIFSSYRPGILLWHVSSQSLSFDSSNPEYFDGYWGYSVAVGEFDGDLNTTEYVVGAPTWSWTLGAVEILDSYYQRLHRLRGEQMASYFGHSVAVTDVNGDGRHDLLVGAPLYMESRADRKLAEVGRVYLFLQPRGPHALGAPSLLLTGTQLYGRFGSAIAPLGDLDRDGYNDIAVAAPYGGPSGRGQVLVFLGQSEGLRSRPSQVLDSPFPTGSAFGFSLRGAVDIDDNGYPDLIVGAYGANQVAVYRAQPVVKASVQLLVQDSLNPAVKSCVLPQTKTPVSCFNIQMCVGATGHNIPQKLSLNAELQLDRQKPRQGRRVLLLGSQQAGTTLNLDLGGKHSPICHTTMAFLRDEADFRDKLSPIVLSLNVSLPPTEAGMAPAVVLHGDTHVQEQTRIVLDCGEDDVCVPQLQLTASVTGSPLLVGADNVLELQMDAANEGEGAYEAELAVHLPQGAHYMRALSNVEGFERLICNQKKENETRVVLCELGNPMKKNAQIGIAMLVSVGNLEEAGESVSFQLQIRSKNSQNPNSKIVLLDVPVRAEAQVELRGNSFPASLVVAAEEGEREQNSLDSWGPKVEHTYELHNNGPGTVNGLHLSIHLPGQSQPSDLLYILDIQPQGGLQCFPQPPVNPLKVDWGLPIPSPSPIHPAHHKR
Chain of αIIbβ3 on washed human platelets (P08514 891-1039 partner limits assumed): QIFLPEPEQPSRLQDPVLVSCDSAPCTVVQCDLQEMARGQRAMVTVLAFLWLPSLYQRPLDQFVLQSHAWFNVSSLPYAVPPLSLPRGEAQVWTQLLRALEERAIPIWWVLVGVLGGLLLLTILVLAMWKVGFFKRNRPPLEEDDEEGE
Chain of αIIbβ3 on washed human platelets (P05106 27-788): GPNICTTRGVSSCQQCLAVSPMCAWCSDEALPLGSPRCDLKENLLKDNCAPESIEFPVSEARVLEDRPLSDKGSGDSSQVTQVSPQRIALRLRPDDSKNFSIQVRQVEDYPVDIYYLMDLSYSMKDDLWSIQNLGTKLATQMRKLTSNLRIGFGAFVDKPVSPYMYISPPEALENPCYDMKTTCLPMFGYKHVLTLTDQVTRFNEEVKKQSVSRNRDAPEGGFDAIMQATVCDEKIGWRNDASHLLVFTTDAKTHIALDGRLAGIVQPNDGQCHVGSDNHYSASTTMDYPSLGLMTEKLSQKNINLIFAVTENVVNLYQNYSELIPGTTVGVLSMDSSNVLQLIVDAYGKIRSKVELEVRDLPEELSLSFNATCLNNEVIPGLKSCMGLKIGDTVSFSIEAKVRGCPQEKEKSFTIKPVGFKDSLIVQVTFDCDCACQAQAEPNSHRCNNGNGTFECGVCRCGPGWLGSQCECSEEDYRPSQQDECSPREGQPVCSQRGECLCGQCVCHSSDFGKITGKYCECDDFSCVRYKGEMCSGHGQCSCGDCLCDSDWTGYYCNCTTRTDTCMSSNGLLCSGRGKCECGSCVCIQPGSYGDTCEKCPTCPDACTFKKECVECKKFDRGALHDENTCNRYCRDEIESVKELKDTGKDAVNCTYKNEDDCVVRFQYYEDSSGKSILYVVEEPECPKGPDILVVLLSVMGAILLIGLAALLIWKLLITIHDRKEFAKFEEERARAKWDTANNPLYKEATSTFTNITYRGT
T1 sequence (P08514 32-488 limits assumed): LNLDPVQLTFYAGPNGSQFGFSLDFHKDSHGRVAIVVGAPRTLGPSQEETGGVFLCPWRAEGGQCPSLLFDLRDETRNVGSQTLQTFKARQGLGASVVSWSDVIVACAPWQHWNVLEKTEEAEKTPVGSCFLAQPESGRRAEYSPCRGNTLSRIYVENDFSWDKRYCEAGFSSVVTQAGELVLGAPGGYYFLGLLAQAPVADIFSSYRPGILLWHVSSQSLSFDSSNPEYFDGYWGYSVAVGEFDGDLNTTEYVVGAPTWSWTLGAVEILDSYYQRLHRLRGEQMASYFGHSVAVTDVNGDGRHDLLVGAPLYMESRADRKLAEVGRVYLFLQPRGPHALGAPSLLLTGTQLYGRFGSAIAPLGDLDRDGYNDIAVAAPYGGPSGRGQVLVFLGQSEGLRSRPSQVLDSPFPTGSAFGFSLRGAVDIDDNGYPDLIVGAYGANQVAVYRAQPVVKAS
T1 sequence (P05106 27-498 limits assumed): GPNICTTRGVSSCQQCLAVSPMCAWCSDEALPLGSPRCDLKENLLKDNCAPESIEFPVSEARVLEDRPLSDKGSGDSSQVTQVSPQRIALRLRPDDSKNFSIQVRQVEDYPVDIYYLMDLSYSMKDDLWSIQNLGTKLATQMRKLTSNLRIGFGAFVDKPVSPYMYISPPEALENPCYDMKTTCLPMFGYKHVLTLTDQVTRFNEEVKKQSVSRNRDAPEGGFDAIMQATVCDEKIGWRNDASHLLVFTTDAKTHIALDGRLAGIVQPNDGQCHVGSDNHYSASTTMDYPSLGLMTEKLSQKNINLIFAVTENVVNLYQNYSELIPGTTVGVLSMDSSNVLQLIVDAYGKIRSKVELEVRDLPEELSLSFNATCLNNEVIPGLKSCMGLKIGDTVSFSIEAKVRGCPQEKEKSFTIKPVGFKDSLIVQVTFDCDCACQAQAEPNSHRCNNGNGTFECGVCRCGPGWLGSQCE
Chain of αIIbβ3 WT (P08514 32-887 limits assumed): as the sequence (P08514 32-887 limits assumed) above
Chain of αIIbβ3 WT (P08514 891-1039 partner limits assumed): as the sequence (P08514 891-1039 partner limits assumed) above
Chain of αIIbβ3 WT (P05106 27-788): as the sequence (P05106 27-788) above
Chain of αIIbβ3_N305T (P08514 32-887 limits assumed): as the sequence (P08514 32-887 limits assumed) above
Chain of αIIbβ3_N305T (P08514 891-1039 partner limits assumed): as the sequence (P08514 891-1039 partner limits assumed) above
Chain of αIIbβ3_N305T (P05106 27-788 N331T): as the sequence (P05106 27-788) above, with N305T counted along it

NCC(=O)Nc1cncc(-c2nn3c(=O)cc(N4CCNCC4)nc3s2)c1 [RUC-4]
affinity for activated mutant (β3 N305T) compared with WT αIIbβ3 [1]: indistinguishable | LIBS (MBC319.4) epitope exposure [2]: no effect on LIBS epitope expression | LIBS (MBC319.4) epitope exposure [3]: no effect on LIBS epitope expression | inhibition of clot retraction [4]: effective | LIBS epitope exposure (integrin extension) on washed platelets ([5]; absence of thrombin): no significant effect | LIBS epitope exposure (integrin extension) on washed platelets ([5]; after activation with thrombin 0.5 U/ml): no effect on integrin extension

CCOCc1cc(OC)c(-c2ccc(C[C@H](NC(=O)c3c(F)cccc3F)C(=O)O)cc2)c(OC)c1 [firategrast]
gadolinium-enhanced lesions ([6]; highest dose ref Miller et al.): significant decrease | gadolinium-enhanced lesions ([6]; lowest dose ref Miller et al.): significant increase | gadolinium-enhanced lesions ([6]; middle dose ref Miller et al.): lack of effect

CCOC(=O)CCNC(=O)N[C@H]1CCN(c2ccc(C(=N)N)cc2)C1=O [orbofiban]
platelet activation markers in treated patients [7]: increased αIIbβ3 conformational change, antibody-stimulated thromboxane B2 production, and CD63 expression

CCCCS(=O)(=O)N[C@@H](Cc1ccc(OCCCCC2CCNCC2)cc1)C(=O)O [tirofiban]
decrease of affinity in 95% serum [8]: 1.8 fold | effect on structure of closed αIIbβ3 headpiece in crystals [9]: Ser-123 displaced water 1 to coordinate directly to the MIDAS metal ion | effect on αIIbβ3 headpiece opening in gel filtration ([10]; 1 mM Mg2+/1 mM Ca2+): caused the headpiece to elute earlier in gel filtration | hydrodynamic radius of αIIbβ3 headpiece ([10]; 2 mM Mn2+/0.2 mM Ca2+): ~ 5.36 nm | LIBS (MBC319.4) epitope exposure [2]: next strongest | inhibition of clot retraction [4]: effective | LIBS epitope exposure (integrin extension) on washed platelets ([5]; absence of thrombin): Stronger extension

fibronectin
higher affinity for the open than the closed conformation [11]: 6,000 fold
